Source: ChEMBL document CHEMBL5712886, “Discovery and Characterization of GSK2801, a Selective Chemical Probe for the Bromodomains BAZ2A and BAZ2B” (J Med Chem, 2016)
Activity calls are given as the source filed them. The rule behind the calls is not given here.

Columns and labels:
[1] = molecular target: Transcription initiation factor TFIID subunit 1-like (Homo sapiens) (UniProt Q8IZX4); assay: Binding affinity to biotinylated TAF1L bromodomain-1 (unknown origin) expressed in Escherichia coli at 0.2 to 1 uM by Biolayer Interferometric analysis; conditions: dose 0.2-1 µM
In short: (§1)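 Bromodomains carrying a BirA biotin ligase targeting sequence, coexpressed with BirA in bacteria to give homogeneous in vivo biotin labelling, checked by mass spectrometry. Biotinylated proteins probed by biolayer interferometry with compound at two concentrations, 0.2 and 1.0 μM.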

[2] = molecular target: T1, SWI/SNF-related matrix-associated actin-dependent regulator of chromatin subfamily A member 2 (Homo sapiens, UniProt P51531); assay: Binding affinity to SMARCA2 in human HuT78 cell extract using GSK2801 affinity matrix by chemoproteomic competition binding assay; format: cell-free
[3] = molecular target: Protein polybromo-1 (Homo sapiens) (UniProt Q86U86); assay: Binding affinity to biotinylated PB1 bromodomain-5 (unknown origin) expressed in Escherichia coli at 0.2 to 1 uM by Biolayer Interferometric analysis; conditions: dose 0.2-1 µM; in short: as §1
[4] = molecular target: Bromodomain testis-specific protein (Homo sapiens) (UniProt Q58F21); assay: Binding affinity to biotinylated BRDT bromodomain-1 (unknown origin) expressed in Escherichia coli at 0.2 to 1 uM by Biolayer Interferometric analysis; conditions: dose 0.2-1 µM; in short: as §1
[5] = molecular target: Bromodomain-containing protein 7 (Homo sapiens) (UniProt Q9NPI1); assay: Binding affinity to biotinylated BRD7 (unknown origin) expressed in Escherichia coli at 0.2 to 1 uM by Biolayer Interferometric analysis; conditions: dose 0.2-1 µM; in short: as §1
[6] = molecular target: T1, SWI/SNF-related matrix-associated actin-dependent regulator of chromatin subfamily A member 2; assay: Binding affinity to biotinylated SMARCA2 (unknown origin) expressed in Escherichia coli at 0.2 to 1 uM by Biolayer Interferometric analysis; conditions: dose 0.2-1 µM; in short: as §1
[7] = molecular target: Bromodomain adjacent to zinc finger domain protein 2A (Homo sapiens) (UniProt Q9UIF9); assay: Binding affinity to BAZ2A in human HuT78 cell extract up to 50 uM using GSK2801 affinity matrix by chemoproteomic competition binding assay; format: cell-free
[8] = molecular target: Transcription initiation factor TFIID subunit 1 (Homo sapiens) (UniProt P21675); assay: Binding affinity to biotinylated TAF1 bromodomain-2 (unknown origin) expressed in Escherichia coli at 0.2 to 1 uM by Biolayer Interferometric analysis; conditions: dose 0.2-1 µM; in short: as §1
[9] = molecular target: Bromodomain adjacent to zinc finger domain protein 2B (Homo sapiens) (UniProt Q9UIF8); assay: Binding affinity to BAZ2B in human HuT78 cell extract up to 50 uM using GSK2801 affinity matrix by chemoproteomic competition binding assay; format: cell-free
[10] = molecular target: Transcription initiation factor TFIID subunit 1-like (Homo sapiens) (UniProt Q8IZX4); assay: Binding affinity to biotinylated TAF1L bromodomain-2 (unknown origin) expressed in Escherichia coli at 0.2 to 1 uM by Biolayer Interferometric analysis; conditions: dose 0.2-1 µM; in short: as §1
[11] = molecular target: Histone-lysine N-methyltransferase ASH1L (Homo sapiens) (UniProt Q9NR48); assay: Binding affinity to biotinylated ASH1L bromodomain (unknown origin) expressed in Escherichia coli at 0.2 to 1 uM by Biolayer Interferometric analysis; conditions: dose 0.2-1 µM; in short: as §1
[12] = molecular target: Nuclear body protein SP140 (Homo sapiens) (UniProt Q13342); assay: Binding affinity to biotinylated SP140 (unknown origin) expressed in Escherichia coli at 0.2 to 1 uM by Biolayer Interferometric analysis; conditions: dose 0.2-1 µM; in short: as §1
[13] = molecular target: Histone acetyltransferase p300 (Homo sapiens) (UniProt Q09472); assay: Binding affinity to biotinylated EP300 (unknown origin) expressed in Escherichia coli at 0.2 to 1 uM by Biolayer Interferometric analysis; conditions: dose 0.2-1 µM; in short: as §1
[14] = molecular target: Transcription intermediary factor 1-beta (Homo sapiens) (UniProt Q13263); assay: Binding affinity to biotinylated TRIM28 (unknown origin) expressed in Escherichia coli at 0.2 to 1 uM by Biolayer Interferometric analysis; conditions: dose 0.2-1 µM; in short: as §1
[15] = molecular target: Chromatin remodeling regulator CECR2 (Homo sapiens) (UniProt Q9BXF3); assay: Binding affinity to biotinylated CECR2 (unknown origin) expressed in Escherichia coli at 0.2 to 1 uM by Biolayer Interferometric analysis; conditions: dose 0.2-1 µM; in short: as §1
[16] = molecular target: T2, Bromodomain-containing protein 9 (Homo sapiens) (UniProt Q9H8M2); assay: Binding affinity to biotinylated BRD9 (unknown origin) expressed in Escherichia coli at 0.2 to 1 uM by Biolayer Interferometric analysis; conditions: dose 0.2-1 µM; in short: as §1
T2 sequence (whole entry): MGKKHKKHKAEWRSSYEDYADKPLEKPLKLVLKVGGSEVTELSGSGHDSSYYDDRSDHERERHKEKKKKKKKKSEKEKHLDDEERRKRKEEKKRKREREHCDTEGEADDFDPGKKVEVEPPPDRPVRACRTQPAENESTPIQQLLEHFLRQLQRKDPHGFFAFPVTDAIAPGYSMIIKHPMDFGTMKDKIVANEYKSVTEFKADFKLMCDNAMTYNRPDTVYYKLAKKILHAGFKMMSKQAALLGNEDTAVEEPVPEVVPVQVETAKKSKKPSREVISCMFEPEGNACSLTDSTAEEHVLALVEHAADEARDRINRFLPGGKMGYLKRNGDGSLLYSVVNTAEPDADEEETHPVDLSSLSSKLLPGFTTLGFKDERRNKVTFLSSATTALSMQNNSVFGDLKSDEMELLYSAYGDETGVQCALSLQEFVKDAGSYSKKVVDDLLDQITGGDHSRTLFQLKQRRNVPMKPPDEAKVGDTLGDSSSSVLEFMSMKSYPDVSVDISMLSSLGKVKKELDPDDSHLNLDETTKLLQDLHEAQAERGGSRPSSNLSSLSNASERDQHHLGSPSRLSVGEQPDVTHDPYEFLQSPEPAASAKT

[17] = molecular target: Protein polybromo-1 (Homo sapiens) (UniProt Q86U86); assay: Binding affinity to biotinylated PB1 bromodomain-6 (unknown origin) expressed in Escherichia coli at 0.2 to 1 uM by Biolayer Interferometric analysis; conditions: dose 0.2-1 µM; in short: as §1
[18] = molecular target: Bromodomain and WD repeat-containing protein 1 (Homo sapiens) (UniProt Q9NSI6); assay: Binding affinity to biotinylated WDR9 (unknown origin) expressed in Escherichia coli at 0.2 to 1 uM by Biolayer Interferometric analysis; conditions: dose 0.2-1 µM; in short: as §1
[19] = molecular target: PH-interacting protein (Homo sapiens) (UniProt Q8WWQ0); assay: Binding affinity to biotinylated PHIP (unknown origin) expressed in Escherichia coli at 0.2 to 1 uM by Biolayer Interferometric analysis; conditions: dose 0.2-1 µM; in short: as §1
[20] = molecular target: Bromodomain-containing protein 2 (Homo sapiens) (UniProt P25440); assay: Binding affinity to biotinylated BRD2 bromodomain-2 (unknown origin) expressed in Escherichia coli at 0.2 to 1 uM by Biolayer Interferometric analysis; conditions: dose 0.2-1 µM; in short: as §1
[21] = molecular target: Histone acetyltransferase KAT2A (Homo sapiens) (UniProt Q92830); assay: Binding affinity to biotinylated GCN5L2 (unknown origin) expressed in Escherichia coli at 0.2 to 1 uM by Biolayer Interferometric analysis; conditions: dose 0.2-1 µM; in short: as §1

T1 sequence (P51531 whole entry): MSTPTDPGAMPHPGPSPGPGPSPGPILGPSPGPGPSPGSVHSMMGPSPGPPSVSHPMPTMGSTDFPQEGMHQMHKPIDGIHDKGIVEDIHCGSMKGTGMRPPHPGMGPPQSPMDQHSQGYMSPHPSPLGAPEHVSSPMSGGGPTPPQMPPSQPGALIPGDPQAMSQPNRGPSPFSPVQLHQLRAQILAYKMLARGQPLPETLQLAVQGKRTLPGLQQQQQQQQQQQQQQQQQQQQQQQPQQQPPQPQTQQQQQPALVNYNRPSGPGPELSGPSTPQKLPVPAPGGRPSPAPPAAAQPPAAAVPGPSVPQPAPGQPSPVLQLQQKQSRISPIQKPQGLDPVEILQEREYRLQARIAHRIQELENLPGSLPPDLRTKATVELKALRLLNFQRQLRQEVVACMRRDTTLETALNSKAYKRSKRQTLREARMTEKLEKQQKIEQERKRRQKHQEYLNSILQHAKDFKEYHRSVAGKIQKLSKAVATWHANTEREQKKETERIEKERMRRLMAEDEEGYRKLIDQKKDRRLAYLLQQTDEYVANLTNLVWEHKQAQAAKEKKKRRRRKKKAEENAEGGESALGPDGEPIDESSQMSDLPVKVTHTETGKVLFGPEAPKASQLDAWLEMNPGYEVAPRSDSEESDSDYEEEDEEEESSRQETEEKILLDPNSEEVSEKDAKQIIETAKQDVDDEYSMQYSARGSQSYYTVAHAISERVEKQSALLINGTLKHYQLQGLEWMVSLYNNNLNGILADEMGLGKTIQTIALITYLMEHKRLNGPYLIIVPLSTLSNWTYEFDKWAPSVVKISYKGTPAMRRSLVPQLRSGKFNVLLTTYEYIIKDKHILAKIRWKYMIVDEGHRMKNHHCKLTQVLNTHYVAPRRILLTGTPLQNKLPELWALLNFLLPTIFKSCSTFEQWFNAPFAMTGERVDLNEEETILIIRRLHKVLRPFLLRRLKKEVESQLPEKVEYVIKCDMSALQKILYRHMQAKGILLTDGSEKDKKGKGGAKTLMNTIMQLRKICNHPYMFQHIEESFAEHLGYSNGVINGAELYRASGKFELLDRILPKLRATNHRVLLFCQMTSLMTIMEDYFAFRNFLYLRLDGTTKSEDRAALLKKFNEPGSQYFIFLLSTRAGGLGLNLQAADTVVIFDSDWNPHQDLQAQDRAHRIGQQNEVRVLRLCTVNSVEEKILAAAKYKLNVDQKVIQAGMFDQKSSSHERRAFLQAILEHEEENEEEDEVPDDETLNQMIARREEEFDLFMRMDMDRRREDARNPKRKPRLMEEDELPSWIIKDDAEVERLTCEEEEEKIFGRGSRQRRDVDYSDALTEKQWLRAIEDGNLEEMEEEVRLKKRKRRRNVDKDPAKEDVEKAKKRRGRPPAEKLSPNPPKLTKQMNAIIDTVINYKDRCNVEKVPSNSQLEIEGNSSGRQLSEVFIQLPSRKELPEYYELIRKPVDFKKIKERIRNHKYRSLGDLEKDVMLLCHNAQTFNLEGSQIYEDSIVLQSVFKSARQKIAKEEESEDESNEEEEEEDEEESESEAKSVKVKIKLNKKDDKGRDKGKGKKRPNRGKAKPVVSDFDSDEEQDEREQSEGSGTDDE
Sequence of Transcription initiation factor TFIID subunit 1-like (Homo sapiens) (Q8IZX4 whole entry): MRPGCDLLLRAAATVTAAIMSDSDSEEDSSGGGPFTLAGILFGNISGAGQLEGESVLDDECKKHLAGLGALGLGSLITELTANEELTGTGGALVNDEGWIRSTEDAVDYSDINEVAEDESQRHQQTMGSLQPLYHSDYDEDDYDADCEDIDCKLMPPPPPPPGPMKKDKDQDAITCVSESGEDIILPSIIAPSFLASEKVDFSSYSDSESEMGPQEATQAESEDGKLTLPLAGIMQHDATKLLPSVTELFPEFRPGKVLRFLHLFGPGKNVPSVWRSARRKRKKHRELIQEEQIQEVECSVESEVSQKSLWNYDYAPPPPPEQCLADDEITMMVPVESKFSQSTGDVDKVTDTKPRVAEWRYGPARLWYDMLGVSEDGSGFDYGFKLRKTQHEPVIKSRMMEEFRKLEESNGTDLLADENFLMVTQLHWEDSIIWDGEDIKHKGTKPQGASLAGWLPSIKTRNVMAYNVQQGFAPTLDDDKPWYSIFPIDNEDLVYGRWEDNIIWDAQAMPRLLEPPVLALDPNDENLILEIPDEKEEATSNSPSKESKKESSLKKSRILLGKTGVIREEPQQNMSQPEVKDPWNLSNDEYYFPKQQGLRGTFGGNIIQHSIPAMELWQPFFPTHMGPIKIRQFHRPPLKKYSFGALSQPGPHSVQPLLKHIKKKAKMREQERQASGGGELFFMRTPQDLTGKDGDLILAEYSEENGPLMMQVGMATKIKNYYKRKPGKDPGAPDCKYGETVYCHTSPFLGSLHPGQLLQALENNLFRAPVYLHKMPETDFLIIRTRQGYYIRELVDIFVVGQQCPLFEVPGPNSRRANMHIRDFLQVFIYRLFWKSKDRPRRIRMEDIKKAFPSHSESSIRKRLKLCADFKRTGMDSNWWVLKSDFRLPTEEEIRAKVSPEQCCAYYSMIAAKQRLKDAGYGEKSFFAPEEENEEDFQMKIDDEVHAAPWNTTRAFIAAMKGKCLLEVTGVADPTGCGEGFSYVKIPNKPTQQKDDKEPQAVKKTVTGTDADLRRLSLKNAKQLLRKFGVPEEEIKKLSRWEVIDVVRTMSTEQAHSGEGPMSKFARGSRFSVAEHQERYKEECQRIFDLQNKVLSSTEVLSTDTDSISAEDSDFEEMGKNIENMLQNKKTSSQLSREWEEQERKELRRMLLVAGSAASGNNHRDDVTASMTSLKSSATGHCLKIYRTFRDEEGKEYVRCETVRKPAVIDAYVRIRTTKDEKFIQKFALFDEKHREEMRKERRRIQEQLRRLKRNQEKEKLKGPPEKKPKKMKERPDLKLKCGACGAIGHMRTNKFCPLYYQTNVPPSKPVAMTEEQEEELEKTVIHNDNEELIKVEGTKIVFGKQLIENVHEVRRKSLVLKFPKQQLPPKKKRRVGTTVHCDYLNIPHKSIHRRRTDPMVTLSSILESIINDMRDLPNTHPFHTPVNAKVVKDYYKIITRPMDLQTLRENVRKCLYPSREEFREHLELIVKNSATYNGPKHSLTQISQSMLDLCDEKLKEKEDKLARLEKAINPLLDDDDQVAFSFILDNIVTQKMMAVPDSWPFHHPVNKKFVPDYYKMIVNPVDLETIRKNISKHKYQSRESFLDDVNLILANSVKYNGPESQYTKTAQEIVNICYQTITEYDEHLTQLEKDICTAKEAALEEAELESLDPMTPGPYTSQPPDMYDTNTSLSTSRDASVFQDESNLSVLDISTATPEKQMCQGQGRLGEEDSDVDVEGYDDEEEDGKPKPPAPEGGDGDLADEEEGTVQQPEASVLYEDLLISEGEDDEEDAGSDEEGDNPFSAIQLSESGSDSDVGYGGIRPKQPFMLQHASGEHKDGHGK
Sequence of Protein polybromo-1 (Homo sapiens) (Q86U86 whole entry): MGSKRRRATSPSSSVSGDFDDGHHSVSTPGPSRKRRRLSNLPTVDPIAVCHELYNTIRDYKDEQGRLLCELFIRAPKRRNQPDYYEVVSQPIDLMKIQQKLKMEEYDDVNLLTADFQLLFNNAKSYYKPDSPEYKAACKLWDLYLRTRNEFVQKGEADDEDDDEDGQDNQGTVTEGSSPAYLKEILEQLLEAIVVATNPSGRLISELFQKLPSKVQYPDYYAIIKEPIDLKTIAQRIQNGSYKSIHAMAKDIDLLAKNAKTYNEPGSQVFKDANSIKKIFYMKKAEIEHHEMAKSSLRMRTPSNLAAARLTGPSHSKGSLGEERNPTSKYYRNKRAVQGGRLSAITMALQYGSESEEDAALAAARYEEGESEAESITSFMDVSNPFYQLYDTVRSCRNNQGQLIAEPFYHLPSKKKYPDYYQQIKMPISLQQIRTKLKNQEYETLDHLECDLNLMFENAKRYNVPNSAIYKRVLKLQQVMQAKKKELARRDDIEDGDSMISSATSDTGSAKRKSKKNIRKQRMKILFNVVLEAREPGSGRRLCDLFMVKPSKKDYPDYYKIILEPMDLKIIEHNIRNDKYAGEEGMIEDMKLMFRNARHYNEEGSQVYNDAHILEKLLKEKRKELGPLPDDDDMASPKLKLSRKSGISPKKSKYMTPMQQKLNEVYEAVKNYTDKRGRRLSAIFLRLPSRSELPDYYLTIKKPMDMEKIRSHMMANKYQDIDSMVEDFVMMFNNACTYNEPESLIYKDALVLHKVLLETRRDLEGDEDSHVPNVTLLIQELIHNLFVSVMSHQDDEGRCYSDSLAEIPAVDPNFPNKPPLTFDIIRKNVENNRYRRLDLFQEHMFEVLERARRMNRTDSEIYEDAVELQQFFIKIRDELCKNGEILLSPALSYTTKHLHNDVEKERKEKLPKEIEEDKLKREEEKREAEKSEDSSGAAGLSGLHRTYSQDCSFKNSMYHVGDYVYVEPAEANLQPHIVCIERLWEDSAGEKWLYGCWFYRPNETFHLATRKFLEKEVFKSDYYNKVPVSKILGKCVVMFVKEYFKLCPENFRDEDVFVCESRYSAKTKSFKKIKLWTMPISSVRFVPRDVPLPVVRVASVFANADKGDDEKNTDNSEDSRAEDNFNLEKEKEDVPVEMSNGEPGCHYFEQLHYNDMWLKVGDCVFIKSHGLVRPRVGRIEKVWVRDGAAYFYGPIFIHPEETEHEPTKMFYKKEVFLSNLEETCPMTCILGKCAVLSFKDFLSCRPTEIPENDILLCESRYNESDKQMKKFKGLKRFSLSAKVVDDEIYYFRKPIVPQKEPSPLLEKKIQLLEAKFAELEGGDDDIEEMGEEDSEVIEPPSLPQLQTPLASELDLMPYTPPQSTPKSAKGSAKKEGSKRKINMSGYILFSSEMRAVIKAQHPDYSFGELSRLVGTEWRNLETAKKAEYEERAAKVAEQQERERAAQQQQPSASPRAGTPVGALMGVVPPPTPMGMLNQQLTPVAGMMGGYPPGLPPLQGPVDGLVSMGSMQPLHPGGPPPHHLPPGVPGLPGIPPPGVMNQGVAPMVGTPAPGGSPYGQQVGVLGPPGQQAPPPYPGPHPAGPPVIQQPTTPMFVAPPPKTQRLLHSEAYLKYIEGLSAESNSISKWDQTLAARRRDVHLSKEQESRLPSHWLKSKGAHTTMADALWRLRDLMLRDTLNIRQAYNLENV

CCCOc1ccn2c(C(C)=O)cc(-c3cccc(OC)c3)c2c1
Activity [1]: inactive
Kd [2]: 15.8 µM
Activity [3]: inactive
Activity [4]: inactive
Activity [5]: inactive
Activity [6]: inactive
Activity [7]: inactive
Activity [8]: inactive
Activity [9]: inactive
Activity [10]: inactive
Activity [11]: inactive
Activity [12]: inactive
Activity [13]: inactive
Activity [14]: inactive
Activity [15]: inactive
Activity [16]: Active
Activity [17]: inactive
Activity [18]: inactive
Activity [19]: inactive
Activity [20]: inactive
Activity [21]: inactive
